Source: paper PMC2843942 (Journal of the American Chemical Society, 2010)
Like-named read-outs stand apart in the source and are kept apart here. Values belong to the compound of their own block, whether it stands above or below them.

What was measured:
GST-LSD1 [1] = target: T1, GST-LSD1 (Homo sapiens, UniProt O60341); conditions: cited from earlier work; for inactivation of LSD1: result in words
[2] = test system: TSHalpha luciferase reporter in α-23 cells derived from GH3 cells; conditions: 10 µM phenelzine, 24 hours, with or without 0.1 µM T3
GST-LSD1 [3] = target: T1, GST-LSD1; experiment: peroxidase-coupled assay; format: biochemical; conditions: for k(inact): 185 nM GST-LSD1, Kitz-Wilson analysis; for KI (inactivation): 185 nM GST-LSD1, 240 µM substrate, extrapolated to zero substrate, Kitz-Wilson; for time-dependent inactivation of LSD1: result in words
[4] = test system: methylation of Lys-4 of histone H3 in α-23 cells; conditions: 10 µM phenelzine, one hour, ChIP
GST-LSD1 [5] = target: T1, GST-LSD1; conditions: 500 µM phenelzine, 30 min preincubation, 10 µM substrate
GST-LSD1 (aa 171-852) [6] = target: GST-LSD1 (aa 171-852) (UniProt O60341); experiment: enzyme inactivation kinetics
GST-LSD1 [7] = target: T1, GST-LSD1; experiment: Amplex Red horseradish peroxidase coupled assay detecting H2O2; format: biochemical
Outline: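 Human GST-LSD1 (aa 171–852) from E. coli, at 25 nM, in 50 mM HEPES pH 7.5 with 0.1 mM Amplex Red and 0.76 µM horseradish peroxidase. Dimethyl-Lys-4 H3-21 substrate started 150 µL reactions, aerobic, at 25 °C. For inactivation, test compound and substrate (600 µM final) were added together. H2O2 was followed at 571 nm (ε 52,000 M−1 cm−1) from initial velocities.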

GST-LSD1 (aa 171-852) [8] = target: GST-LSD1 (aa 171-852) (UniProt O60341); experiment: enzyme inhibition kinetics
[9] = 25 nM LSD1, 600 µM substrate, Amplex Red

Compound: C#CCN(C)Cc1ccccc1 [pargyline, reference compound]
- inactivation of LSD1 (GST-LSD1 [1]): failed in subsequent studies to appreciably inactivate LSD1

- k(inact) (GST-LSD1 [3]): 0.955 ± 0.085 min⁻¹
- demethylation of H3-21 dimethyl-Lys substrate peptide by treated LSD1 (GST-LSD1 [5]): unable to induce loss of a methyl group
Compound: NNCCc1ccccc1 [phenelzine, phenethylhydrazine]
- luciferase activity of TSHalpha reporter [2]: increases luciferase activity both in the absence and presence of T3
- mono and dimethylation of Lys-4 H3 at TSHalpha reporter region [4]: enhanced
- trimethylation level of Lys-4 H3 at TSHalpha reporter region [4]: unaffected

- Ki(inact) (GST-LSD1 (aa 171-852) [6]): 955 nM
Compound: cis-3-chloroallyl-Lys-4 H3-21 (3) (from UniProt P68431 2-22) (peptide)

- kinact/Ki(inact) fold difference from peptide 2 (GST-LSD1 [3]): ≤ 5 fold
- KI (inactivation) (GST-LSD1 [3]): 955 ± 150 nM
- k(inact) (GST-LSD1 [3]): 0.545 ± 0.038 min⁻¹
Compound: cis-3-chloroallyl-Lys-4 H3-21 [compound 3]
- time-dependent inactivation of LSD1 (GST-LSD1 [3]): time- and concentration-dependent inactivation

- kcat (GST-LSD1 [3]; GST-LSD1 with this substrate, 185 nM enzyme): 0.075 ± 0.0017 s⁻¹
- Km (GST-LSD1 [3]; substrate of GST-LSD1, 185 nM enzyme, pH 7.5, 25 °C): 21 ± 2 µM
- kcat (GST-LSD1 [7]; GST-LSD1 with this substrate, 25 nM enzyme, Amplex Red): 0.0583 ± 0.0033 s⁻¹
- Km (GST-LSD1 [7]; substrate of GST-LSD1, 25 nM enzyme, Amplex Red): 20 ± 3 µM
Compound: dimethyl-Lys-4 H3-21 [reference compound]

- Ki (GST-LSD1 (aa 171-852) [8]): 6110 nM
Compound: endo-cyclopropyl-Lys-4 H3-21 (7) (from UniProt P68431 2-22) (peptide)

- Ki (GST-LSD1 (aa 171-852) [8]): 24200 nM
Compound: endo-dimethylcyclopropyl-Lys-4 H3-21 (8) (from UniProt P68431 2-22) (peptide)

Compound: exo-cyclopropyl-Lys-4 H3-21 [compound 6]
- inactivation of LSD1 (GST-LSD1 [1]): did not inactivate LSD1
- Ki (GST-LSD1 [1]; reversible inhibitor, estimated, obtained previously): 2700 ± 740 nM

- Ki(inact) (GST-LSD1 (aa 171-852) [6]): 4.35 nM
Compound: hydrazino-Lys-4 H3-21 (18) (from UniProt P68431 2-22) (peptide)

Compound: hydrazino-Lys-4 H3-21 [compound 18]
- time-dependent inactivation of LSD1 (GST-LSD1 [3]): highly potent time-dependent inhibitor
- fold more efficient in inhibiting demethylation than propargylamine-H3 derivatives (GST-LSD1 [7]): more than 20 fold
- KI (inactivation) (GST-LSD1 [7]; [9]): 4.35 ± 0.86 nM
- k(inact) (GST-LSD1 [7]; [9]): 0.247 ± 0.018 min⁻¹
- fold more potent than 2 as LSD1 inactivator (GST-LSD1 [7]; versus N-methylpropargylamine peptide 2): approximately 25 fold

Compound: propargyl-Lys-4 H3-21 [compound 1]
- KI (inactivation) (GST-LSD1 [1]; obtained previously): 775 ± 160 nM
- k(inact) (GST-LSD1 [1]; obtained previously): 0.304 ± 0.033 min⁻¹

- Ki(inact) (GST-LSD1 (aa 171-852) [6]): 763 nM
Compound: trans-3-chloroallyl-Lys-4 H3-21 (4) (from UniProt P68431 2-22) (peptide)

- KI (inactivation) (GST-LSD1 [3]): 763 ± 120 nM
- k(inact) (GST-LSD1 [3]): 0.128 ± 0.0087 min⁻¹
Compound: trans-3-chloroallyl-Lys-4 H3-21 [compound 4]
- time-dependent inactivation of LSD1 (GST-LSD1 [3]): time- and concentration-dependent inactivation
